Assay outcomes deposited in PubChem by The Scripps Research Institute Molecular Screening Center.
OXTR agonist: agonists of human oxytocin receptor; P30559; CHO-OTR cells, Fluo-8 calcium fluorescence; normalized: DMSO 0%, oxytocin 100%; activation, % at 3 µM; 0.32% of 320,000 active;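 active = activation above the mean of all tested compounds plus 3 SD, cutoff set per screening run, cut at about 20% in these data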;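 note: peak over basal fluorescence ratio from a 100 s FLIPR kinetic read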
Target sequence (P30559 whole entry, looked up): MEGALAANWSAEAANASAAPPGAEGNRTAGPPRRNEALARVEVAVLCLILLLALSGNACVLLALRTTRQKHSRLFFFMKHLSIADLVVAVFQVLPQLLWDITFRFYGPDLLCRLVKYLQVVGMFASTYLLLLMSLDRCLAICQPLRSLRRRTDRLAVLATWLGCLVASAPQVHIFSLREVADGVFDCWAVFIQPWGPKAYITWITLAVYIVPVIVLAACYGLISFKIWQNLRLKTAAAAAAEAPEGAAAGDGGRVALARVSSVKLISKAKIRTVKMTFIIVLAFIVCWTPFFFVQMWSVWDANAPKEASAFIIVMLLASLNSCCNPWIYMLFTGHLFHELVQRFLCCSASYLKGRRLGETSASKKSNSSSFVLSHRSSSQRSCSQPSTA
V1aR counter: activates human V1a receptor in oxytocin agonist counter-screen; CHO-V1R cells, Fluo-8 calcium fluorescence, agonist mode; 0% DMSO, 100% 3 nM vasopressin; activation, % at 3 µM; 0.25% of 320,000 active; AID 2797;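 active = activation above the mean activation of all tested compounds plus 3 SD, per screening run, cut at about 20% in these data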;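 note: signal is peak over basal fluorescence ratio across a 100 second FLIPR read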
TAAR1 antag: human TAAR1 antagonism. CHO RD-HGA16 TAAR1, Fluo-8 calcium fluorescence, antagonist. inhibition, % at 3 µM. 1.5% of 360,000 active;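 active = inhibition above a per-plate cutoff, the mean inhibition of test compounds on that plate plus 3 SD, cut at about 49% in these data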;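 note: 0% = DMSO plus EC80 beta-PEA response and 100% = DMSO alone without agonist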
Target sequence (Q96RJ0 whole entry, looked up): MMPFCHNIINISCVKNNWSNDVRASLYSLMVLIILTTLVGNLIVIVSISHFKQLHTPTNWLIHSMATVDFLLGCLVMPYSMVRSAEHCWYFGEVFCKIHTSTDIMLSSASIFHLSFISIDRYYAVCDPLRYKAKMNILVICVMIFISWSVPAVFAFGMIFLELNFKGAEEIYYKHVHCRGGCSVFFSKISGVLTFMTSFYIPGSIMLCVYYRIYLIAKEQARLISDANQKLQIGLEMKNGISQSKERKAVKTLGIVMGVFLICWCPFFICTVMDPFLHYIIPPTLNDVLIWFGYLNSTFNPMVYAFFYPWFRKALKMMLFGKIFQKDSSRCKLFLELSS
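Test system: RD-HGA16 CHO cells with stable hTAAR1 and Gα16 / Probe or stimulus: EC80 β-phenethylamine stimulus / Times: seeding 17-24 h prior, 75-min 37 °C, 30-min RT dye loading / Detection: Fluo-8 calcium-sensitive fluorescence / Read-out basis: % inhibition scaled between DMSO and EC80 PEA controls / Repeats: singlicate, one well per test compound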
TAAR1 ag: agonists of human TAAR1; Q96RJ0; CHO RD-HGA16 TAAR1, Fluo-8 calcium fluorescence; vehicle wells 0%, saturating PEA agonist 100%; activation, % at 3 µM; 0.99% of 360,000 active; AID 624467;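 active = activation above the mean activation of all test compounds in the run plus 3 SD, cut at about 38% in these data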
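System: CHO-derived RD-HGA16 cells with stable Gα16 and human TAAR1. Times: 17-24 h plating, Fluo-8 75 min 37 °C, 30 min RT. Measured by: calcium-sensitive Fluo-8 signal, excitation 470-495, emission 515-575 nm. Read-out basis: % activation relative to PEA EC100 response. Control set: DMSO and PEA EC100. Repeats: no replicates (n 1).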
OXTR potentiate: potentiates the human oxytocin receptor response. 0.061% of 320,000 active. CHO-OTR cells, Fluo-8 calcium fluorescence, potentiator mode; 0% = oxytocin EC15, 100% = EC100. activation, % at 3 µM;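 active = activation above that plate's cutoff, the mean activation of tested compounds plus 3 SD, cut at about 6.6% in these data, passing the limit was not always enough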;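 note: 100% uses oxytocin at 75 nM as the full agonist control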
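Measured by – Fluo-8 calcium dye fluorescence · Test system – human OTR in CHO cells · Dosing – one concentration, 3.0 µM compound · Controls – EC15 oxytocin alone as 0%, 75 nM oxytocin as 100% · Evaluation – normalized max/min fluorescence ratio, % activation · Timing – 6 min pre-incubation, 100 s read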
TAAR1 ag conf: confirmation of human TAAR1 agonists; shares compounds with TAAR1 ag; CHO RD-HGA16 TAAR1, Fluo-8 calcium fluorescence; scaled: DMSO 0%, maximal phenethylamine 100%; activation, % at 3 µM; 82% of 2,400 active;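 active = activation above a cutoff set at the run's mean compound activation plus 3 SD, cut at about 39% in these data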
Ga16 nonsel ag: nonselective agonist in parental cells, TAAR1 agonist counter-screen; shares compounds with TAAR1 ag; CHO-Ga16 parental, Fluo-8 calcium fluorescence; normalized to maximal ATP response, DMSO zero; activation, % at 3 µM; 50% of 2,400 active; AID 651787;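 active = activation above the run cutoff, the mean activation over all tested wells plus 3 SD, cut at about 12% in these data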;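 note: 0% = DMSO wells and 100% = maximal ATP response on the peak over basal ratio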
TAAR1 desens: human TAAR1 agonist that also desensitizes the receptor; inhibition, % at 3 µM; AID 651951; CHO RD-HGA16 hTAAR1, Fluo-8 calcium, beta-PEA response inhibition; shares compounds with TAAR1 ag; 46% of 2,400 active;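 active = inhibition above the run cutoff, the mean inhibition of all test compounds plus 3 SD, cut at about 49% in these data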;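 note: beta-PEA stimulus applied at its EC80; loss of beta-PEA calcium signal after compound pretreatment read as receptor desensitization; 0% = DMSO with beta-PEA at EC80 and 100% = DMSO alone without agonist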
Ga16 nonsel ant: nonselective Ga16 antagonist in TAAR1 agonist counter-screen; shares compounds with TAAR1 ag; 39% of 2,400 active; inhibition, % at 3 µM; CHO-Ga16 ATP-induced calcium, Fluo-8 fluorescence; AID 651952;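 active = inhibition above the plate's mean compound inhibition plus 3 SD, computed per plate, cut at about 22% in these data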;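 note: 0% = EC80 ATP with DMSO and 100% = DMSO wells without ATP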
* hit, by the source's call; . = no result shown; ! = not active in a repeat. In the library only some 2.3% were active in any assay of this set; here they are far more common.

SMILES	OXTR agonist	V1aR counter	TAAR1 antag	TAAR1 ag	OXTR potentiate	TAAR1 ag conf	Ga16 nonsel ag	TAAR1 desens	Ga16 nonsel ant
CCOC(=O)C(O)(c1ccc(NC(=S)NC(=O)c2ccc(Cl)cc2Cl)cc1)C(F)(F)F (centres undefined)	50.6*	33.8*	79.2*	78.3*	-15.0	74.5*	44.9*	93.1*	73.2*
CCOC(=O)c1cncn1[C@@H](C)c1ccccc1	0.0	1.0	-27.4	0.9	-4.0	.	.	.	.
CN1CC(C(=O)c2ccc(Cl)cc2)C(c2ccccc2)C1 (centres undefined)	1.1	1.3	1.8	45.3*	-12.3	75.4*	12.7*	35.7	11.0
CCCCCSc1cc(OC)c(CCNC)cc1OC	13.0	7.2	-9.8	37.2	-15.9	.	.	.	.
CN1C(=O)/C(=C/c2cccn2-c2ccc3ccccc3c2)C(=O)NC1=S	-1.3	-0.2	31.9	5.1	-9.3	.	.	.	.
O=c1[nH]c2cc(Cl)ccc2n1C1CCN(Cc2ccc(-c3nc4ccc(F)cc4nc3-c3ccccc3)cc2)CC1	.	.	-27.2	1.5	.	.	.	.	.
N#Cc1c(N2CCNCC2)nc(-c2ccco2)c2c1CCCC2	-0.9	-0.1	48.2	79.7*	0.8	96.1*	16.5*	90.5*	15.1
NCC(=O)c1ccccc1	.	.	52.7*	88.8*	.	89.1*	6.8	87.9*	1.6
O=C1NC(=S)N(c2ccc(Br)cc2)C(=O)/C1=C/N1CCN(C(=O)c2ccco2)CC1	2.3	2.4	10.8	32.2	-19.1	.	.	.	.
CNCC(C)c1ccccc1 (centres undefined)	0.8	0.6	59.4*	83.6*	-6.9	94.3*	0.9	83.0*	1.9
CCN(CC)Cc1c[nH]c2ccccc12	0.9	1.5	10.2	9.1	-4.7	.	.	.	.
O=C1NC(=S)N(c2ccccc2)C(=O)/C1=C/c1ccco1	2.7	4.6	8.2	1.8	-22.1	.	.	.	.
Cc1cccc(N2C(=O)/C(=C/N3CCN(C(=O)c4ccco4)CC3)C(=O)NC2=S)c1	0.5	1.0	-13.7	49.1*	-8.1	60.7*	0.4	3.8	4.5
C[C@H](Cc1ccc(OCC(=O)O)cc1)NC[C@H](O)c1cccc(Cl)c1	.	.	-6.4	7.0	.	.	.	.	.
CN(CCc1ccccc1)Cc1c[nH]c2ccccc12	0.9	1.7	83.6*	92.7*	-4.6	95.7*	2.1	76.6*	2.5
Cc1cc(=O)oc2c(C)c(OCC(=O)N3CCN(Cc4ccccc4)CC3)ccc12	-0.1	0.1	-18.3	-2.1	-0.1	.	.	.	.
CC(C)[C@H]1C(=O)N2CCC[C@H]2[C@]2(O)O[C@](NC(=O)[C@@H]3C=C4c5cccc6[nH]cc(c56)C[C@H]4N(C)C3)(C(C)C)C(=O)N12	0.3	2.1	.	.	-1.7	.	.	.	.
CCC(=NCCc1ccccc1)c1c(O)[nH]c(=O)[nH]c1=O	0.7	0.8	.	.	-8.1	.	2.8	.	3.8
O=C(NCNC(=O)NC1C(=O)NC(=O)N1CO)NC1C(=O)NC(=O)N1CO (centres undefined)	-0.2	-0.2	-12.4	-0.1	-4.6	.	.	.	.
COCC(=O)N1Cc2ccccc2-n2nncc2C1	.	.	-10.5	2.1	.	.	.	.	.
CC(N)Cc1ccc(O)cc1 (centres undefined)	.	.	54.1*!	96.0*	.	94.1*	2.5	83.9*	4.6
CC(NC1=NCCS1)c1ccccc1 (centres undefined)	0.6	0.5	.	.	0.6	.	-0.2	.	-0.3
O=C1CN(O)C(c2ccccc2)=c2cc(Cl)ccc2=N1	-0.6	0.2	-8.0	7.7	-0.8	.	.	.	.
CN1C[C@H](CO)C=C2c3cccc4[nH]cc(c34)C[C@H]21	0.8	2.3	64.4*	64.4*	-4.9	92.1*	3.0	85.0*	7.5
O=C(NCCN1CCC2(CC1)C(=O)NCN2c1ccccc1)c1ccc(OC(F)(F)F)cc1	.	.	96.2*	53.6*	.	44.6*	40.5*	101.8*	98.3*
SMILES	OXTR agonist	V1aR counter	TAAR1 antag	TAAR1 ag	OXTR potentiate	TAAR1 ag conf	Ga16 nonsel ag	TAAR1 desens	Ga16 nonsel ant
O=C1NC(=O)N(c2cccc(Cl)c2)C(=O)/C1=C\c1ccc(Sc2nc3ccccc3[nH]2)o1	59.1*	57.3*	75.0*	117.6*	-21.2	25.7	32.3*	29.2	38.5*
COc1ccc(CNCCc2ccccc2F)c(OC)c1C	7.7	3.1	73.2*	84.5*	-8.9	92.7*	8.0	79.6*	10.2
CC(C)NC1(c2ccccc2)CCCCC1	.	.	-14.7	5.0	.	.	.	.	.
CC(OC(=O)c1cn(C)c2ccccc12)C(=O)N(C)c1ccccc1 (centres undefined)	.	.	0.8	-0.5	.	.	.	.	.
COc1cccc(C2CCN(C)C2)c1 (centres undefined)	.	.	-9.1	37.0	.	.	.	.	.
COc1cc(/C=C/[N+](=O)[O-])ccc1O	0.6	3.0	5.7	14.2	9.4	.	.	.	.
S=C(NCCc1ccccc1)N1Cc2ccc(Br)cc2-n2nncc2C1	.	.	34.4	60.5*	.	38.2*	2.8	21.7	19.0
CC(Cc1ccccc1)N(C)CC1C(=O)C2CCC1C2 (centres undefined)	.	.	13.1	56.4*	.	50.9*	-0.1	4.4	7.9
CCCCCCCSc1cc(OC)c(CCNC)cc1OC	6.4	5.0	35.3	66.8*	-12.4	51.7*	21.0*	44.3	24.1*
CCCCn1c(O)c(C(C)=NCCc2ccccc2)c(=O)[nH]c1=O	-1.1	-0.1	33.7	73.1*	-2.2	44.5*	3.9	10.7	10.9
Cc1ccc(C(=O)NCCN2CCC3(CC2)C(=O)NCN3c2ccccc2)cc1	.	.	98.7*	86.5*	.	52.8*	41.2*	98.2*	83.9*
NNP(=O)(CC(=O)c1ccccc1)c1ccccc1 (centres undefined)	0.4	-0.3	-9.3	1.9	-13.4	.	.	.	.
COC(=O)N(c1ccccc1)P(=O)(Oc1ccccc1)Oc1ccccc1	-2.6	-0.8	-16.2	9.4	-5.6	.	.	.	.
C#CCN(C)C(C)Cc1ccccc1 (centres undefined)	0.1	0.8	-9.6	4.4	-1.8	.	.	.	.
CCN(CC)c1ccc(/C=C/[N+](=O)[O-])cc1	41.6*	72.6*	89.8*	226.6*	-17.5	50.7*	58.1*	50.6*	58.8*
